Experimental findings from ChEMBL document CHEMBL2176936, “Identification of a 4-(hydroxymethyl)diarylhydantoin as a selective androgen receptor modulator” (J Med Chem, 2012) are described below.

Structures are written as SMILES.

Data set [1] concerns Rattus norvegicus. In words: Androgenic activity in ORX rat model assessed as weight of ventral prostate at 30 mg/kg/day, po administered for 4 days. The format is functional, Prostate gland. An outline of the steps:
(§1)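 Hershberger-type model in castrated immature male rats: left untreated one week after castration, then dosed four days (test compounds oral; testosterone propionate sc). Levator ani and ventral prostate weights normalised to body weight; activity % = (W/BW treated − W/BW ORX)/(W/BW sham − W/BW ORX) × 100. A50 = dose giving 50% activity on the tissue.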

Data set [2] has as its system Rattus norvegicus. In words: Androgenic activity in ORX rat model assessed as weight of ventral prostate at 10 mg/kg/day, po administered for 4 days. Type of data set: functional, Prostate gland. An outline of the steps:
as §1

For data set [3], the system named is Rattus norvegicus. In words: Anabolic activity in ORX rat model assessed as weight of levator ani muscle at 30 mg/kg/day, po administered for 4 days. Type of data set: functional. The gist of the method: as §1
A short description of data set [4]: Oral bioavailability in monkey. The format is ADME, organism-based, Macaca mulatta. The settings on record: rhesus monkey, in vivo.
Data set [5] can be described thus: Oral bioavailability in rat at 10 mg/kg and 3 mg/kg, iv. Type of data set: ADME, organism-based. The note with it: in vivo. The gist of the method:
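Absolute oral bioavailability in rats: single oral dose 10 mg/kg in EtOH/PEG400/H₂O (1/79/20, v/v/v) compared with single iv dose 3 mg/kg in DMSO/PEG400/H₂O (1/65/34, v/v/v).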

The test system of data set [6] is Rattus norvegicus. In words: Anabolic activity in ORX rat model assessed as weight of levator ani muscle at 10 mg/kg/day, po administered for 4 days. The format is functional. An outline of the steps: as §1
Data set [7] is described as follows: Oral bioavailability in Sprague-Dawley rat at 10 mg/kg. The format is ADME, organism-based. The note with it: in vivo. An outline of the steps:
(§2)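 Male Sprague-Dawley rats, single dose: iv 3 mg/kg in DMSO/PEG200/H₂O (1/79/20, v/v/v), or oral 10 mg/kg in EtOH/PEG200/H₂O (1/79/20, v/v/v). Two groups of three rats; N = 2 rats for one arm. CL, T1/2, Vdss, AUC(0−∞) and F derived.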

The nature of data set [8]: AUC (0 to infinity) in Sprague-Dawley rat at 10 mg/kg, po. Type of data set: ADME, organism-based. Set-up: time infinity, dose 10 mg/kg, route oral. The settings on record: plasma.
Data set [9] in a line: AUC (0 to infinity) in Sprague-Dawley rat at 3 mg/kg, iv. Set-up: dose 3 mg/kg, route intravenous, time infinity. The format is ADME, organism-based. The note with it: plasma.
Data set [10] can be described thus: Volume of distribution at steady state in Sprague-Dawley rat at 3 mg/kg, iv. The format is ADME, organism-based. Set-up: dose 3 mg/kg, route intravenous. The note with it: in vivo, read-out: Vdss. The gist of the method: as §2
Data set [11] is described as follows: Half life in Sprague-Dawley rat at 10 mg/kg, po. Type of data set: ADME, organism-based. Set-up: dose 10 mg/kg, route oral. The settings on record: in vivo. An outline of the steps:
as §2

Data set [12] is described as follows: Half life in Sprague-Dawley rat at 3 mg/kg, iv. Set-up: dose 3 mg/kg, route intravenous. The settings on record: in vivo. Type of data set: ADME, organism-based. An outline of the steps: as §2
Data set [13] is described as follows: Clearance in Sprague-Dawley rat at 3 mg/kg, iv. Type of data set: ADME, organism-based. On the set-up: dose 3 mg/kg, route intravenous. The note with it: in vivo. The gist of the method:
as §2

Data set [14] relates to Rattus norvegicus. In words: […] activity in ORX rat model assessed as increase in prostate weight at 10 mg/kg/day, po administered for 3 months relative to sham-treated control. The format is functional, Prostate gland. The gist of the method:
(§3)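 Rats castrated at seven weeks of age, then given compound orally for three months in a prophylactic setting at 10 mg/kg/day. Levator ani and prostate weights normalised with sham-operated rats set to 100% and ORX rats set to 0%.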

The subject of data set [15] is Rattus norvegicus. In words: Anabolic activity in ORX rat model assessed as increase in levator ani muscle weight at 10 mg/kg/day, po administered for 3 months relative to sham-treated control. Type of data set: functional. The gist of the method: as §3
The test system of data set [16] is Rattus norvegicus. In words: […] activity in ORX rat model assessed as activity on ventral prostate at 30 mg/kg/day, po administered for 4 days. The format is functional, Prostate gland. An outline of the steps: as §1
For data set [17], the system named is Rattus norvegicus. In words: Anabolic activity in ORX rat model assessed as dose required for 50% activity on levator ani muscle po administered for 4 days. Type of data set: functional. The gist of the method: as §1
Data set [18] concerns Rattus norvegicus. In words: Androgenic activity in ORX rat model assessed as dose required for 50% activity on ventral prostate po administered for 4 days. Type of data set: functional, Prostate gland. An outline of the steps:
as §1

The test system of data set [19] is Rattus norvegicus. In words: Androgenic activity in ORX rat model assessed as weight of ventral prostate at 1 mg/kg/day, sc administered for 4 days. Type of data set: functional, Prostate gland. The settings on record: route subcutaneous. The gist of the method: as §1
For data set [20], the system named is Rattus norvegicus. In words: Anabolic activity in ORX rat model assessed as weight of levator ani muscle at 1 mg/kg/day, sc administered for 4 days. Type of data set: functional. The settings on record: route subcutaneous. An outline of the steps: as §1

What is called bioavailability is dose-corrected exposure relative to a reference, in per cent. For `CN1C(=O)N(c2ccc(C#N)c(C(F)(F)F)c2)C(=O)[C@@]1(C)c1ccc(O)cc1`, the Activity in the data set on Rattus norvegicus [1] is on record as 26%; in the data set with Rattus norvegicus [2], 12%; with Rattus norvegicus [3] it was 77%. Also, the bioavailability in data set [4] and in [5] was less than 9% throughout.

Consider `CN1C(=O)N(c2ccc(C#N)c(C(F)(F)F)c2)C(=O)[C@]1(CO)c1ccccc1`, for which, in the data set on Rattus norvegicus [6], the Activity worked out at 101%.

For `CN1C(=O)N(c2ccc(C#N)c(C(F)(F)F)c2)C(=O)C1(C)c1ccc(O)cc1` (racemic), the Activity in the data set with Rattus norvegicus [1] turned out to be 16%; with Rattus norvegicus [2], 8%; in the data set with Rattus norvegicus [3], 89%; in the data set with Rattus norvegicus [6], 68%. In data set [5], this compound returned a bioavailability of 1.5%.

Consider `CN1C(=O)N(c2ccc(Cl)c(Cl)c2)C(=O)C1(CO)c1ccccc1` (racemic), for which the Activity in the data set with Rattus norvegicus [2] is 23%; in the data set with Rattus norvegicus [6], 96%.

On to `CCN1C(=O)N(c2ccc(C#N)c(C(F)(F)F)c2)C(=O)C1(CO)c1ccccc1` (racemic), for which the Activity with Rattus norvegicus [2] was 59%; in the data set with Rattus norvegicus [6], 112%. The bioavailability in [5] is 76%.

Consider `CC(C)N1C(=O)N(c2ccc(C#N)c(C(F)(F)F)c2)C(=O)C1(CO)c1ccccc1` (racemic), for which the Activity is 60% in the data set on Rattus norvegicus [2] and 109% in the data set with Rattus norvegicus [6].

Turning to `C#CCN1C(=O)N(c2ccc(C#N)c(C(F)(F)F)c2)C(=O)C1(CO)c1ccccc1` (racemic), the Activity was determined as 43% in the data set with Rattus norvegicus [2] and 96% in the data set on Rattus norvegicus [6].

On to `CN1C(=O)N(c2ccc(C#N)c(C(F)(F)F)c2)C(=O)C1(C)c1ccc2[nH]ccc2c1` (racemic), for which, in data set [5], the bioavailability is 19%.

In the case of `CN1C(=O)N(c2ccc(C#N)c(C(F)(F)F)c2)C(=O)C1(C)c1ccc2[nH]cnc2c1` (racemic), in data set [5], the bioavailability came out at 100%.

`CN1C(=O)N(c2ccc(C#N)c(C(F)(F)F)c2)C(=O)C1(CO)c1ccccc1` (racemic): the Activity in the data set with Rattus norvegicus [1] amounted to 14%; in the data set on Rattus norvegicus [2] it was 13%; in the data set on Rattus norvegicus [3] it was 96%. Moreover, the bioavailability in [5] came out at 63%.

Take `COc1ccc(C2(CO)C(=O)N(c3ccc(C#N)c(C(F)(F)F)c3)C(=O)N2C)cc1` (racemic): the figures for the Activity in the data set on Rattus norvegicus [1] and in the data set with Rattus norvegicus [3] were 95% and 130%, respectively. Besides, the bioavailability in data set [5] amounted to 25%.

Regarding `CN1C(=O)N(c2ccc(C#N)c(C(F)(F)F)c2)C(=O)C1(CO)c1ccc(O)cc1` (racemic), the Activity in the data set with Rattus norvegicus [1] is 55%; in the data set with Rattus norvegicus [3], 82%. This compound also registered a bioavailability in [5] of 15%.

In the case of `CN1C(=O)N(c2ccc(C#N)c(C(F)(F)F)c2)C(=O)C1(CO)c1ccccc1Cl` (racemic), the Activity is given as 7% in the data set on Rattus norvegicus [2] and 26% with Rattus norvegicus [6].

`CN1C(=O)N(c2ccc(C#N)c(C(F)(F)F)c2)C(=O)C1(CO)c1cccc(Cl)c1` (racemic): the Activity with Rattus norvegicus [2] stood at 16%; with Rattus norvegicus [6], 66%.

Regarding `CN1C(=O)N(c2ccc(C#N)c(C(F)(F)F)c2)C(=O)C1(CO)c1ccc(Cl)cc1` (racemic), the Activity in the data set on Rattus norvegicus [2] came out at 0%; with Rattus norvegicus [6], 35%. Besides, in data set [5], the bioavailability stood at 99%.

For the compound `CN1C(=O)N(c2ccc(C#N)c(C(F)(F)F)c2)C(=O)C1(CO)c1ccc(F)cc1` (racemic), in data set [5], the bioavailability is 87%.

With `CN1C(=O)N(c2ccc(C#N)c(C(F)(F)F)c2)C(=O)C1(CO)c1cccc(C#N)c1` (racemic), the Activity with Rattus norvegicus [2] is on record as 26%; in the data set on Rattus norvegicus [6], 84%.

In the case of `CN1C(=O)N(c2ccc(C#N)c(C(F)(F)F)c2)C(=O)C1(CO)c1ccc(C#N)cc1` (racemic), the Activity in the data set with Rattus norvegicus [2] was found to be 11%; in the data set with Rattus norvegicus [6], 12%.

Take `Cc1cccc(C2(CO)C(=O)N(c3ccc(C#N)c(C(F)(F)F)c3)C(=O)N2C)c1` (racemic): the Activity in the data set with Rattus norvegicus [2] came out at 0%; in the data set on Rattus norvegicus [6], 24%.

The term AUC(0-inf) denotes total exposure, with the tail of the curve extrapolated. Usually half-life stands for how long it takes for the measured level to halve. What is called clearance is the rate of elimination divided by the concentration. As to `CN1C(=O)N(c2ccc(C#N)c(C(F)(F)F)c2)C(=O)[C@@]1(CO)c1ccccc1` [GLPG0492], the bioavailability in data set [7] and in data set [5] was 56% each time. The AUC(0-inf) in data set [8] turned out to be 4680 ng·h/mL; in [9], 2360 ng·h/mL. Moreover, the Vd in data set [10] turned out to be 2.5 L/kg. Moreover, the half-life in data set [11] was 2.2 h; in data set [12] it was 1.5 h. The compound further gave a clearance in data set [13] of 21.7 mL/min/kg. Further, the Activity was found to be 25% with Rattus norvegicus [14]; 117% in the data set on Rattus norvegicus [15]; 0.75 mg/kg/day with Rattus norvegicus [17]; 26% in the data set with Rattus norvegicus [1]; 24% in the data set on Rattus norvegicus [2]; 106% with Rattus norvegicus [3]. For the same compound, in the data set on Rattus norvegicus [6], the Activity came to 101%. The “%max” value with Rattus norvegicus [16] is reported as 30%.

Regarding `CCC(=O)O[C@H]1CC[C@H]2[C@@H]3CCC4=CC(=O)CC[C@]4(C)[C@H]3CC[C@]12C` [TESTOSTERONE PROPIONATE], the Activity with Rattus norvegicus [18] is recorded as 0.2 mg/kg/day; in the data set with Rattus norvegicus [17], 0.3 mg/kg/day; in the data set with Rattus norvegicus [19], 73%; in the data set with Rattus norvegicus [20] it was 99%.
